According to ChEMBL document CHEMBL4321820, “Identification and Optimization of Mechanism-Based Fluoroallylamine Inhibitors of Lysyl Oxidase-like 2/3” (J Med Chem, 2019):

What was measured:
Protein-lysine 6-oxidase = target: T1, Protein-lysine 6-oxidase (Bos taurus, UniProt P33072); experiment: Inhibition of LOX in bovine aorta using putrescine as substrate preincubated with enzyme for 30 mins followed by substrate addition and measured every 2.5 mins for 30 mins by Amplex-Red oxidation assay; type: tissue-based
T1 sequence (P33072 whole entry): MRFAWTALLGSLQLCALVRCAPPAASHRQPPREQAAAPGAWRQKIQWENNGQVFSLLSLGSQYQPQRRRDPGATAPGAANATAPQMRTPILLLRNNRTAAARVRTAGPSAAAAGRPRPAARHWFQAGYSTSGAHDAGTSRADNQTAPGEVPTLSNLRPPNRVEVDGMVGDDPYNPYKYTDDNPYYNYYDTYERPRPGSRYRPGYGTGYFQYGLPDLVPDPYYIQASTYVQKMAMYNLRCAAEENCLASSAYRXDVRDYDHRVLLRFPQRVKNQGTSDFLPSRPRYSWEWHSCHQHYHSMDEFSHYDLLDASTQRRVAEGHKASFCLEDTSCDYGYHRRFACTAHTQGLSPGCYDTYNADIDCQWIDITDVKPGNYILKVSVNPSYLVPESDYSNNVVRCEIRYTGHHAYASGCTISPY
Procedure, shortened: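 LOX extracted from calf aorta after PBS washing with 4 M urea/50 mM borate pH 8.2, concentrated on 10 kDa filters into 1.2 M urea/borate with protease inhibitors. Preincubated 30 min at 37 °C with compound, then Amplex Red/HRP with 10 mM putrescine; fluorescence read every 2.5 min for 30 min.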

[1] = Substrate activity at AOC4 in dog serum assessed as compound oxidation by measuring oxidative turnover at 30 uM measured for 40 mins by horseradish peroxidase-coupled amplex red reagent-based fluorometric assay relative to DMSO; type: ADME, cell-free, Canis lupus familiaris
Procedure, shortened: (§1)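 Compound oxidation measured without substrate by peroxidase-coupled fluorometric read-out of resorufin formation over 40 min at 37 °C in HEPES buffer. Amplex Red 20 µM, HRP 4 U/ml, test compound at final 30 µM. Enzyme source was human recombinant SSAO or AOC4 from diluted dog serum. Benzylamine at 600 µM served as positive control. Signal is expressed relative to DMSO-only background, so a value near 1 means no turnover.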

[2] = target: T2, Amine oxidase [copper-containing] 3 (Homo sapiens, UniProt Q16853); experiment: Substrate activity at recombinant human SSAO assessed as compound oxidation by measuring oxidative turnover at 30 uM measured for 40 mins by horseradish peroxidase-coupled amplex red reagent-based fluorometric assay relative to DMSO; type: ADME; procedure, shortened: as §1
T2 sequence (Q16853 whole entry): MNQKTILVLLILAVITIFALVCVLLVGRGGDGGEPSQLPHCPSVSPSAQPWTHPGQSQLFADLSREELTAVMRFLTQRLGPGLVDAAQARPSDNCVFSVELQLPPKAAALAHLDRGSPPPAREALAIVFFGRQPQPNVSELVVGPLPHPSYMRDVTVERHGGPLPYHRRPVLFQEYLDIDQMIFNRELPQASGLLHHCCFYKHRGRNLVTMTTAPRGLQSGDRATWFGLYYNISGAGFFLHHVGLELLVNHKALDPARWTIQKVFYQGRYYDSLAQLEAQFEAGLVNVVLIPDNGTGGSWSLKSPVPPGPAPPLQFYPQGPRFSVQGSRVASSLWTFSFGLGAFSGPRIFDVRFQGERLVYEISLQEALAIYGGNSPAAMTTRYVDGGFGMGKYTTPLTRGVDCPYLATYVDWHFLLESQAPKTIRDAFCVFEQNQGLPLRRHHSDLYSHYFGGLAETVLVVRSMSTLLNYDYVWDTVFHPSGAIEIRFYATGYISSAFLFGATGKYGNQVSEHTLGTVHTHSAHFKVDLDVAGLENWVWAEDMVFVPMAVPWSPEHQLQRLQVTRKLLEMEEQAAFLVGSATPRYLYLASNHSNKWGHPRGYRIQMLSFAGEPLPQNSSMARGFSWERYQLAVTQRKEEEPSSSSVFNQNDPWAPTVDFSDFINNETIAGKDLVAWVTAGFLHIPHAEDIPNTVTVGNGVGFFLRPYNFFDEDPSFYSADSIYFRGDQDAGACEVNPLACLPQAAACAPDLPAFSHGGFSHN

Lysyl oxidase homolog 2 = target: T3, Lysyl oxidase homolog 2 (Homo sapiens, UniProt Q9Y4K0); experiment: Inhibition of recombinant human C-terminal His-tagged […] (1-774 residues) expressed in mouse myeloma cells using putrescine as substrate preincubated with enzyme for 30 mins followed by substrate addition and measured every 2.5 mins for 30 mins by Amplex-Red oxidation assay
T3 sequence (Q9Y4K0 whole entry): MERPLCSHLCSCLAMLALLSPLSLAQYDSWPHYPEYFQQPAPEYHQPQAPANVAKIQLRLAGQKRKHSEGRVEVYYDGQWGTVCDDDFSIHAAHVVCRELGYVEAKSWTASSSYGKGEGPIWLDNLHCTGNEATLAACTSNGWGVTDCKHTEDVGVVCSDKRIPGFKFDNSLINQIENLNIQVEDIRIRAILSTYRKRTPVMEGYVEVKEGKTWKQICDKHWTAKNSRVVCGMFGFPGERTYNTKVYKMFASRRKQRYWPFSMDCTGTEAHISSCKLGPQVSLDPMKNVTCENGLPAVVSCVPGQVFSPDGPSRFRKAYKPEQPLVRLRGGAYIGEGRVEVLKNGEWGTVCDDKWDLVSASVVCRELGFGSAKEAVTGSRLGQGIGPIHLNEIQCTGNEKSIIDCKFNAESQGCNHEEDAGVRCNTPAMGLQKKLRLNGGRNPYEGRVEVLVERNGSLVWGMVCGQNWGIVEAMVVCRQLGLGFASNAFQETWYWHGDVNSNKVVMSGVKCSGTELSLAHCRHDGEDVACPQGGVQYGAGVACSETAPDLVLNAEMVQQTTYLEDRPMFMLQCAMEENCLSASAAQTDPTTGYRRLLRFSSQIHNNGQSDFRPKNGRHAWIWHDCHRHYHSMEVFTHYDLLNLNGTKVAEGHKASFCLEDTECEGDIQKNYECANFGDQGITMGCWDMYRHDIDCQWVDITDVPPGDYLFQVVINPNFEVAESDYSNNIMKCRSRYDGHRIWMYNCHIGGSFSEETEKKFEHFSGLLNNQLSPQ
Procedure, shortened: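 LOXL2 enzyme preincubated with compound for 30 min at 37 °C, then Amplex Red (120 µM) / HRP (1.5 U/mL) mix containing 5 mM putrescine added. Buffer: 1.2 M urea, 50 mM sodium borate, pH 8.2. H2O2 fluorescence (ex 565/em 590) read every 2.5 min for 30 min at 37 °C; BAPN 100 µM as positive control; n≥2.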

[3] = target: T2, Amine oxidase [copper-containing] 3; experiment: Inhibition of recombinant human SSAO using benzylamine as substrate preincubated with enzyme for 30 mins followed by substrate addition and measured every 2.5 mins for 30 mins by Amplex-Red oxidation assay

IC50 (Protein-lysine 6-oxidase; read-out: pIC50 (converted))	fold change (FC) [1]	fold change (FC) [2]	IC50 (Lysyl oxidase homolog 2; read-out: pIC50 (converted))	IC50 ([3]; read-out: pIC50 (converted))	IC50 (Protein-lysine 6-oxidase; read-out: IC50)	IC50 ([3]; read-out: IC50)	IC50 (Lysyl oxidase homolog 2; read-out: IC50)	SMILES
6.31 µM	1	2.4	0.0794 µM	–	–	–	–	CCOC(=O)c1ccc2c(c1)c(-c1cccc(S(=O)(=O)N(C)C)c1)c(C)n2C/C(F)=C/CN.Cl
2 µM	> 4	1.4	0.1 µM	7.94 µM	–	–	–	Cc1c(-c2cccc(S(=O)(=O)N(C)C)c2)c2ccccc2n1C/C(F)=C/CN.Cl
–	1	1	–	–	1.78 µM	> 30 µM	0.005 µM	Cc1c(-c2cccc(S(=O)(=O)N(C)C)c2)c2cc(C(=O)O)ccc2n1C/C(F)=C/CN.Cl
